Compound activity: PubChem, Johns Hopkins Ion Channel Center
Hits are enriched below; roughly 2.3% of the tested compounds scored in any of these assays.
TRPC4 agonist – activators of mouse TRPC4 channel; Q9QUQ5; HEK293 TRPC4beta/mu-opioid, Fluo4 calcium fluorescence; stronger effect = higher value; B-score at 10 µM; hit rate 0.49% among 310,000;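 active = B-score above 5 SD of library B-scores, and initial fluorescence ratio not above library mean plus 5 SD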;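 also: positive B-score marks a calcium rise read as TRPC4 activation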
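Technique: kinetic Fluo4 calcium fluorescence; Test system: TRPC4beta and mu-opioid receptor HEK293 stable cells; Measure: B-scored integrated calcium fluorescence ratio; Benchmarks: low control buffer alone, high control maximal DAMGO; Schedule: 45 min room-temperature Fluo4 loading, 110 s read.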
TRPC6 inhibitor – inhibitors of mouse TRPC6 channel; Q61143; HEK293-TRPC6, membrane potential dye, ACh-evoked depolarization; stronger effect = lower value; B-score at 10 µM; hit rate 1.1% among 310,000; AID 2553;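 active = B-score under library mean minus 3 SD, initial fluorescence not abnormally high, positive integrated signal ratio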;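 also: B-score derived from integrated fluorescence ratio over the kinetic read; more negative B-score means stronger inhibition of depolarization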
TRPC4 inh – inhibitors of mouse TRPC4 channel. Q9QUQ5. HEK293 TRPC4beta/mu-opioid, DAMGO-evoked Fluo4 calcium flux; stronger effect = lower value. B-score at 10 µM. hit rate 0.39% among 300,000. AID 2247;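 active = B-score over 3 SD under the library average, no early fluorescence shift, positive overall ratio signal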
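Assay system: HEK293 cells with stable TRPC4beta plus mu-opioid receptor expression; Probe or stimulus: DAMGO in two steps, submaximal then maximal; Dosing: single-point compound dosing; Measured by: Fluo4 calcium-dye fluorescence, kinetic read; Read-out basis: B score from integrated Fluo4 fluorescence ratio.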
TRPC4 potent – allosteric potentiators of mouse TRPC4 channel; Q9QUQ5; HEK293 TRPC4beta/mu-opioid, DAMGO EC20, Fluo-4 Ca2+ flux; stronger effect = higher value; B-score at 10 µM; hit rate 0.42% among 310,000;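 active = B-score of calcium response area above 5 SD of library B-scores, with initial fluorescence ratio within 5 SD of library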;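 also: B-score of integrated fluorescence ratio over time as area under calcium response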
TRPC6 act – activators of mouse TRPC6 channel. AID 2550. hit rate 0.13% among 310,000. B-score at 10 µM. HEK293-TRPC6 membrane potential dye fluorescence; stronger effect = higher value;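 active = B-score of the integrated fluorescence ratio above library mean plus 3 SD, and starting fluorescence ratio within library mean plus 5 SD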;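 also: higher score means more depolarization so channel activation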
TRPC4 spec 2 – second check of whether TRPC6 inhibitors also affect mouse TRPC4; shares compounds with TRPC6 inhibitor; HEK293 TRPC4/MOR, membrane potential dye fluorescence; channel activated by saturating DAMGO dose; hit rate 42% among 920; inhibition, % at 10 µM; AID 2776;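 active = compounds whose fluorescence signal differed from control wells by over 3 SD, either direction, in both duplicate plates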
TRPC4 spec – tests whether TRPC6 inhibitors also affect mouse TRPC4. shares compounds with TRPC6 inhibitor. HEK293 TRPC4/mu-opioid, membrane potential fluorescence. activity change, negative = inhibition, % at 10 µM. hit rate 61% among 920;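 active = rise or fall in signal beyond 3 SD of buffer-only wells in both replicate plates, either sign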;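 also: integrated kinetic ratio of fluorescence range over baseline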
HEK293 MPD ctr 2-1 – second counter-screen for TRPC6 inhibitors: parental HEK293 cells; shares compounds with TRPC6 inhibitor; parental HEK293 membrane potential dye fluorescence; maximal acetylcholine challenge after compound addition; signal change vs control, % at 10 µM; hit rate 31% among 920; AID 2779;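 active = membrane potential signal moving either way by over 3 SD of the maximum-effect control, in both duplicate plates, meaning non-specific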
HEK293 MPD ctr-1 – parental HEK293 nonspecific activity of TRPC6 inhibitors | shares compounds with TRPC6 inhibitor | parental HEK293 membrane potential dye fluorescence | membrane potential signal change, % at 10 µM | hit rate 60% among 920;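 active = membrane potential signal shifting up or down by more than 3 SD of buffer-only wells, on both duplicate plates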
HEK293 MPD ctr-2 – checks TRPC6 modulator effects in parental HEK293 cells. membrane potential dye fluorescence. shares compounds with TRPC6 inhibitor. hit rate 51% among 2,400. membrane potential signal change, % at 10 µM;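 active = membrane potential signal moves up or down beyond 5 SD from buffer-only wells, on both duplicate plates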
HEK293 MPD ctr 2-2 – parental HEK293 nonspecific activity of TRPC6 modulators, second screen | shares compounds with TRPC6 inhibitor | hit rate 14% among 2,400 | membrane potential dye fluorescence; after compound, maximal acetylcholine stimulation | inhibition, % at 10 µM;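 active = membrane potential signal drops by more than 5 SD from the mean control signal, in both duplicate plates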;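 also: plate controls were acetylcholine ECmax control wells for no effect and buffer only wells for full effect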
TRPC4 ctr mod – selectivity of TRPC6 modulators against mouse TRPC4. percent change from control (negative = decrease, positive = increase), % at 10 µM. hit rate 69% among 2,400. shares compounds with TRPC6 inhibitor. HEK293 TRPC4/mu-opioid, membrane potential fluorescence. AID 488927;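 active = membrane potential signal moved up or down beyond 5 SD of buffer control wells, in both duplicate plates, actives on both sides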;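 also: plate controls were assay buffer wells for no effect and DAMGO maximal-effect wells for full effect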
TRPC4 ctr inh 2 – second check of whether TRPC6 modulators also affect mouse TRPC4; shares compounds with TRPC6 inhibitor; HEK293 TRPC4/mu-opioid, membrane potential dye fluorescence; stimulated with maximal-effect DAMGO; inhibition, % at 10 µM; hit rate 55% among 2,400;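 active = drop in membrane potential signal beyond 5 SD of the control wells in both duplicate plates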;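 also: TRPC4 counter screen for TRPC6 hits run under conditions tuned for TRPC6 not TRPC4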
TRPC6 block conf – mouse TRPC6 inhibitor confirmation; inhibition, % at 10 µM; hit rate 43% among 3,300; HEK293-TRPC6, membrane potential dye, ACh-evoked depolarization; shares compounds with TRPC6 inhibitor;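 active = fluorescence ratio falls more than 5 SD below the full-stimulation control mean, in both duplicate runs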;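 also: integrated fluorescence ratio of peak minus minimum over baseline after agonist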
TRPC6 act conf – confirmation of mouse TRPC6 activators; shares compounds with TRPC6 inhibitor; HEK293-TRPC6 membrane potential dye fluorescence, FDSS; activation, % at 10 µM; hit rate 11% among 2,800; AID 488961;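 active = ratio signal rise beyond 5 SD above unstimulated control wells' mean, seen in both duplicate runs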;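 also: plate controls were buffer EC0 wells for no effect and acetylcholine ECmax response for full effect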
An asterisk follows results filed as active; i = inactive; / = not tested or not shown; + = active, no number.

SMILES | TRPC4 agonist | TRPC6 inhibitor | TRPC4 inh | TRPC4 potent | TRPC6 act | HEK293 MPD ctr-2 | HEK293 MPD ctr 2-2 | TRPC4 ctr mod | TRPC4 ctr inh 2 | TRPC6 block conf | TRPC6 act conf | others
O=C(Nc1nc2ccccc2n1CCOc1ccccc1)c1ccco1 | i | i | i | i | i | / | / | / | / | / | /
CCOC(=O)c1ccc2nc(C)c3c(c2c1)OC(C)C3 (stereo not given) | i | -5.22* | i | i | i | -112.0%* | i | -13.0%* | i | i | i
O=C(O)/C=C/C(=O)Nc1ccc(S(=O)(=O)Nc2nccs2)cc1 | i | i | i | i | i | / | / | / | / | / | /
CCN(CC)CCN(C(=O)Cn1nnc(-c2ccc(C)o2)n1)C(C(=O)NC(C)(C)C)c1cccs1 (stereo not given) | i | i | i | i | 17.9* | 487.5%* | i | 112.0%* | 32.5%* | i | 241.5%*
CCc1ccc(CNc2ccc3c(c2)ncn3C)cc1 | i | -6.31* | i | i | i | i | i | -14.5%* | 61.0%* | 37.0%* | i
COc1ccccc1N(Cc1ccccc1)S(=O)(=O)c1cccc(C(=O)NC2CC(C)(C)NC(C)(C)C2)c1 | i | i | i | i | i | / | / | / | / | / | /
COC(=O)CC(N)c1ccc(Br)cc1 (stereo not given) | i | i | i | i | i | / | / | / | / | / | /
COc1ccc(C(=O)C2CCCN(Cc3cccn3-c3nccs3)C2)cc1F (stereo not given) | i | i | i | i | i | / | / | / | / | / | /
CCOC(=O)C1(Cc2cccc(F)c2)CCN(C(=O)COC)CC1 | i | i | i | i | i | / | / | / | / | / | /
Cc1ccc(/C=c2\sc3n(c2=O)CN(c2ccc(Br)cc2)CN=3)o1 | i | -5.57* | i | i | i | i | i | i | i | i | i
NS(=O)(=O)c1ccc(CCNCC(=O)N2CCC(Cc3ccccc3)CC2)cc1 | i | i | i | i | i | / | / | / | / | / | /
COc1ccc(-c2nc3n(c2C)CCC3)cc1 | i | -5.78* | i | i | i | -266.5%* | i | -35.5%* | 43.5%* | i | i
CC(=O)NNC(=S)NC(=O)c1ccc(C)cc1 | i | i | i | i | i | / | / | / | / | / | /
O=C(CN1CCN(c2ncccn2)CC1)N1CCCC1 | i | -5.33* | i | i | i | i | i | i | i | i | i
